SUMO1-SIM PPI: modulators of human SUMO1-mediated protein-protein interactions | AID 602429 | P63165 | hit rate 0.33% among 360,000 | inhibition, % at 20 µM | SUMO1 binding to a labelled peptide, TR-FRET, 1 h; in the data active means inhibition above about 37%
Target sequence (P63165 whole entry, looked up): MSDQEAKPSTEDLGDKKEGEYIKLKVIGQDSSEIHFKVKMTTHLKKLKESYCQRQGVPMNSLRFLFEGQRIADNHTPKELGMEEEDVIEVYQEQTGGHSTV
DNMT1 inh: DNMT1 (human) enzyme inhibition. P26358. DNMT1 molecular beacon, Hinp1I cleavage, fluorescence. inhibition (reported as % activation of signal), % at 10 µM. hit rate 0.83% among 360,000. AID 588458; in the data active means inhibition above about 50%
Scp1 inh: blocks human Scp-1 phosphatase activity; Q9GZU7; Recombinant Scp1, phosphopeptide, malachite green phosphate absorbance; inhibition, % at 20 µM; hit rate 0.88% among 340,000;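 active means inhibition above about 50% at 20 µM, limit read from the data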;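 further: plate controls were DMSO wells with enzyme for no effect and wells lacking enzyme for full effect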
Target sequence (Q9GZU7 76-261 limits assumed): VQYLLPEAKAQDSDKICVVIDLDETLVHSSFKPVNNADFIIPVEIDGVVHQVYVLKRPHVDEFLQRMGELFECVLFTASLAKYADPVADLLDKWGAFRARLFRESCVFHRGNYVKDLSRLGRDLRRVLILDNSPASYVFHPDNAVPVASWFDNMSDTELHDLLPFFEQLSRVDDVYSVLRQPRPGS
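Test system: SCP-1 phosphatase catalytic domain, residues 76-261; measured by: colorimetric phosphate reagent with accelerator and stabiliser, absorbance at 630 nm; timing: enzyme reaction 45 min at room temperature, colour 5 min, stabilisation 30 min; also added: Phosphorylated 17-residue peptide substrate; compound dosing: one concentration, 20 µM, with 1.0% DMSO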
LMPTP inh: LMPTP (human) inhibition; P24666; recombinant LMPTP-A, OMFP fluorogenic substrate, fluorescence intensity; inhibition, % at 20 µM; hit rate 0.22% among 360,000; AID 651560;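 active means compounds that cut the enzyme signal by at least half of the control window in the single-dose screen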;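 further: plate controls were DMSO wells with enzyme plus substrate for no effect and substrate without enzyme for full effect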
Target sequence (P24666 whole entry, looked up): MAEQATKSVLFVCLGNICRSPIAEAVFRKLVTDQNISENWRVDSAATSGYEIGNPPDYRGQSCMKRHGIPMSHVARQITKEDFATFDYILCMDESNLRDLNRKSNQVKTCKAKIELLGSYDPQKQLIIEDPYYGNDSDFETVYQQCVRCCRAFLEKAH
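Test system – LMPTP-A enzyme · Amount – LMPTP-A at 0.625 nM final in the reaction · Buffer or medium – Bis-Tris pH 6.0, DTT, detergent · Reagent – OMFP 400 µM · Doses – single 20 µM dose · Schedule – reaction 50 min, room temperature, dark · Detection – fluorescence intensity of OMFP turnover product · Evaluation – percent inhibition versus substrate-only and uninhibited controls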
STEP inh: blocks human striatal-enriched tyrosine phosphatase; P54829; recombinant STEP, OMFP fluorogenic substrate, fluorescence; inhibition, % at 20 µM; hit rate 0.25% among 360,000; AID 588621;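 active means inhibition at 20 µM, scaled per plate between control wells, above about 37%, limit read from the data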;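 further: 0% = DMSO with enzyme and substrate and 100% = substrate only without enzyme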
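Test system: STEP tyrosine phosphatase / Reagent: OMFP at 25 µM / Doses: 20 µM, 1% DMSO / Read-out: percent inhibition scaled to no-enzyme and uninhibited-enzyme controls, plate-pattern corrected / Detection: FITC-channel fluorescence of OMFP product / Medium: Bis-Tris buffer pH 6.0, 2.5 mM DTT, 0.005% Tween 20 / Schedule: 20 min at room temperature, dark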
Scp1 confirm: confirmation of human Scp-1 phosphatase inhibitors. inhibition, % at 20 µM. shares compounds with Scp1 inh. recombinant SCP-1 catalytic domain, phosphate release, malachite green absorbance. hit rate 61% among 2,500. AID 540281;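 further: plate controls were DMSO with enzyme for no effect and buffer wells lacking enzyme for full effect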
MG interference: colorimetric interference in Scp-1 counter-screen. shares compounds with Scp1 inh. Colorimetric interference counterscreen, malachite green absorbance 630 nm. apparent inhibition (interference), % at 20 µM. 2,500 tested, under 10 active. AID 540313;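 further: compounds added after enzyme reaction finished so only phosphate colour detection is probed; plate controls were DMSO wells with completed Scp-1 reaction for no effect and substrate wells lacking enzyme for full effect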
Scp-1 Tm shift: binds human Scp-1, shifting its melting temperature. Recombinant SCP1, Sypro Orange thermal shift Tm. thermal shift relative to vanadate control, % at 40 µM. hit rate 25% among 1,500. shares compounds with Scp1 inh;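 active means substances whose mean melting-temperature shift, as a percentage of the reference inhibitor's shift, reaches about 5.3%, limit read from the data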;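 further: 0% = Tm of DMSO wells and 100% = Tm with sodium orthovanadate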
DNMT1 interf DR: beacon fluorescence artifact, dose response counter-screen. shares compounds with DNMT1 inh. molecular beacon fluorescence, spectral interference counter-screen. IC50, µM. 200 tested, under 10 active; call rule not given here
DNMT1 inh conf: DNMT1 inhibition confirmation, single concentration | shares compounds with DNMT1 inh | DNMT1 molecular beacon HinP1I cleavage, fluorescence | inhibition, % at 10 µM | hit rate 8% among 2,300 | AID 602385;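 active means average inhibition of at least 30% in the single-concentration confirmation test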
Beacon interf: beacon fluorescence artifact counter-screen; shares compounds with DNMT1 inh; DNMT1 molecular beacon spectral interference counterscreen, fluorescence 485/520; activation (fluorescence interference), % at 10 µM; hit rate 1% among 2,300; AID 602387;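 active means activation of at least 30% at 10 µM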;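 further: DNMT1 catalytic domain with a HinP1I cleavage step and a FAM/dabcyl DNA beacon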
Active calls of the source: *; . = no result given. Rows were chosen to be rich in hits. Some 1.7% of all compounds tested hit in one or more screens of this group.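 How the source made its calls, unless noted: active means inhibition of at least 30% at 20 µM; inactive means the rest.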

SMILES	SUMO1-SIM PPI	DNMT1 inh	Scp1 inh	LMPTP inh	STEP inh	Scp1 confirm	MG interference	Scp-1 Tm shift	DNMT1 inh conf	Beacon interf	others
O=C(CN1CCCc2ccccc21)Nc1cccc(S(=O)(=O)N2CCOCC2)c1	-2	0	-8	2	-5	.	.	.	.	.
C#CCSc1nsc(SCC#C)c1C#N	11	77*	80*	26	14	66*	-16	1	16	2
Cn1cnnc1SCC(=O)Nc1sc2c(c1C(N)=O)CCC2	43*	85*	65*	45	6	73*	-7	13*	17	3
CC(=O)Nc1ccc2c(COC(=O)CC3Sc4ccccc4NC3=O)cc(=O)oc2c1 (stereo not drawn)	2	60*	57*	14	12	70*	-10	4	10	3
O=C(N/N=C/C=C\c1ccccc1[N+](=O)[O-])c1cc(-c2ccc3ccccc3c2)n[nH]1	-1	68*	96*	42	30	86*	-4	2	4	-4
CCOC(=O)c1sc(NC(=O)c2cc(-c3ccc(C)cc3)nc3ccccc23)c(C#N)c1C	4	-23	-11	2	10	.	.	.	.	.
COC(=O)c1ccn(Cc2ccccc2Cl)n1	-3	1	-4	-1	3	.	.	.	.	.
Cn1ncc2c(=S)nc(Cl)[nH]c21	9	11	13	16	1	.	.	.	.	.
O=C(C=C1SCCS1)/C=C/c1ccco1	2	88*	76*	34	6	52*	-20	-8	3	-2
CCSc1nnc(NC(=O)C2CCCCC2)s1	-2	1	-1	-1	-4	.	.	.	.	.
Cc1cc(C)c(NC(=O)CS(=O)CC(=O)Nc2ccc(N3CCOCC3)cc2)c(C)c1 (stereo not drawn)	-1	1	-3	-1	1	.	.	.	.	.
COC(=O)C1=CN(c2ccc(C)cc2)C(N)=C(C#N)C1c1ccc(OC)cc1 (stereo not drawn)	-13	.	.	-2	.	.	.	.	.	.
CCc1ccc(Nc2nnc(SCC(=O)NC(=O)CN3CCCC3=O)s2)cc1	9	64*	65*	14	35	48*	-10	-6	1	0
COc1ccc(N2CC(O)=C(c3nc(-c4ccccc4)cs3)C2=N)cc1	-6	5	-1	3	1	.	.	.	.	.
NC(=O)c1cc(S(=O)(=O)NCc2ccc(Br)cc2)cs1	0	1	-6	-1	-1	-13	-16	.	.	.
COc1ccc(NC(=O)c2c3c(nc4ccccc24)CCC3)cc1S(=O)(=O)N1CCOCC1	9	86*	81*	2	8	59*	-14	11*	8	3
Cc1sc2ncnc(SCC(=O)NC(=O)NCc3ccco3)c2c1C	4	69*	57*	13	8	49*	-12	-7	2	2
COc1ccc(NC(=O)/C(C#N)=C/c2ccc(Br)o2)cc1	1	99*	77*	23	6	56*	-14	5.5*	1	1
COc1ccc2[nH]c(=O)cc(C(=O)O)c2c1	6	58*	69*	0	2	73*	-10	-4	8	6
CCOc1cccc(/C=N/NC(=O)CC2C(=O)NN=C2C)c1O (stereo not drawn)	2	0	-9	-1	2	-6	-11	.	.	.
CC(C)(C)C(=O)Nc1nnc(SCC(=O)NC2CCCC2)s1	2	0	-5	-1	2	.	.	.	.	.
O=C(CSc1nc2cc(Cl)ccc2s1)NC(=O)NCc1ccco1	1	54*	80*	4	2	53*	-8	3	6	3
C#CCSc1nc2sc3c(c2c(=O)n1C)CCC3	13	61*	75*	14	93*	48*	-18	-26	0	-4
COc1ccc2c(n1)Sc1nc3ccccc3nc1N2	-23	-9	-5	2	-10	.	.	.	.	.
NC(=O)c1cc([N+](=O)[O-])ccc1NCC1CCCCC1	-28	-3	-8	2	2	.	.	.	.	.
SMILES	SUMO1-SIM PPI	DNMT1 inh	Scp1 inh	LMPTP inh	STEP inh	Scp1 confirm	MG interference	Scp-1 Tm shift	DNMT1 inh conf	Beacon interf	others
N#Cc1c(NC(=O)c2ccco2)sc2c1CCC2	16	54*	63*	24	22	56*	-15	-1	4	0
CCOC(=O)c1c(NC(=O)C2c3ccccc3Oc3ccccc32)sc(C(=O)N(CC)CC)c1C	-6	-12	-13	8	4	.	.	.	.	.
Cc1cccc(C)c1NC(=O)C1CCCN1S(=O)(=O)c1ccc2c(c1)n(C)c(=O)c(=O)n2C (stereo not drawn)	-2	1	-4	-3	1	-14	-18	.	.	.
CCCCC(=O)N/N=C/c1ccc(-c2ccc([N+](=O)[O-])cc2)o1	-29	2	-5	1	4	.	.	.	.	.
Cc1ccc(NC(=O)CCc2nc3sc4c(c3c(=O)[nH]2)CCCC4)nc1	21	50*	62*	6	3	66*	-11	9.0*	4	3
CCCn1c(N)c(N(CCOC)C(=O)c2cc(-c3ccco3)nc3ccccc23)c(=O)[nH]c1=O	-5	11	20	2	2	.	.	.	.	.
O=C(Nc1ccc2oc(=O)ccc2c1)c1ccc(-c2ccc(Cl)cc2)o1	-3	42	0	6	3	.	.	.	.	.
